Holding throughout (type): biochemical
One data set deals with T1, recombinant human CYP1B1 (Homo sapiens, UniProt Q16678).
T1 sequence (Q16678 1-543): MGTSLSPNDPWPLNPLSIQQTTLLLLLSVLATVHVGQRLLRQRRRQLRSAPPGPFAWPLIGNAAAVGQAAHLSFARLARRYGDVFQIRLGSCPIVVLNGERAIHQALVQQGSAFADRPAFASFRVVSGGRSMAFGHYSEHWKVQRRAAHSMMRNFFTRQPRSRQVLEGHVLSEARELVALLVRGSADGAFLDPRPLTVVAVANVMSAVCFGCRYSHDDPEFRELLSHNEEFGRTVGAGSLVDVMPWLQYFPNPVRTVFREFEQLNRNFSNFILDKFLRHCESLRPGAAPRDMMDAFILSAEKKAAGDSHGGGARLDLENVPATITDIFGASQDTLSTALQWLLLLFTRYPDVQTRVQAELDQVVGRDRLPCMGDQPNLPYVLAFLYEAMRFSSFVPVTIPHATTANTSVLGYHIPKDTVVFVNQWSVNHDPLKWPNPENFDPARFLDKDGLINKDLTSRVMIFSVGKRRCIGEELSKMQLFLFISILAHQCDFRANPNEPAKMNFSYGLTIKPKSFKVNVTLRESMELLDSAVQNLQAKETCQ
The experiment in a line: EROD assay, recombinant human CYP1B1 inhibition. Conditions: for IC50 ratio 1A1/1B1: selectivity for CYP1B1 over CYP1A1; for IC50 ratio 1A2/1B1: selectivity for CYP1B1 over CYP1A2.

The target in the next data set is T2, CYP1A1 (Homo sapiens, UniProt P04798).
T2 sequence (P04798 1-512): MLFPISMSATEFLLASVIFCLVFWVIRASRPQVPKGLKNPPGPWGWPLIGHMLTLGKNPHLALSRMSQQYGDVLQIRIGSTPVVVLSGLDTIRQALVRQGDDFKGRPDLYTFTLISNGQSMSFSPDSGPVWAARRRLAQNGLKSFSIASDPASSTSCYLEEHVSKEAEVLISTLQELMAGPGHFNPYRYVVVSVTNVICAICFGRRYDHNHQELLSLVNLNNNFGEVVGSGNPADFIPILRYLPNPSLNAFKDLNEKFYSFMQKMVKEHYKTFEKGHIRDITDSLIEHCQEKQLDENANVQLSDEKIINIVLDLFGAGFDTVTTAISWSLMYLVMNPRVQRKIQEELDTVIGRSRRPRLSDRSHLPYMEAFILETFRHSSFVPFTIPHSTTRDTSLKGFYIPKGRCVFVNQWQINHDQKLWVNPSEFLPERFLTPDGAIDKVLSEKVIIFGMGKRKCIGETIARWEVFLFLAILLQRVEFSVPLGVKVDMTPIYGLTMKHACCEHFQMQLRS
The experiment in a line: EROD assay, recombinant human CYP1A1 inhibition. Put shortly:
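Supersomes with P450 reductase. Test compound is taken from 10 mM DMSO stock into Tris–HCl pH 7.4 (final DMSO <1% v/v), at several concentrations. Methanol stop. Resorufin fluorescence read at ex 544/em 590 nm. IC50 from nonlinear regression, log(inhibitor) vs normalized response, variable slope.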

The next data set deals with T3, CYP1A2 (Homo sapiens, UniProt P05177).
T3 sequence (P05177 2-516 limits assumed): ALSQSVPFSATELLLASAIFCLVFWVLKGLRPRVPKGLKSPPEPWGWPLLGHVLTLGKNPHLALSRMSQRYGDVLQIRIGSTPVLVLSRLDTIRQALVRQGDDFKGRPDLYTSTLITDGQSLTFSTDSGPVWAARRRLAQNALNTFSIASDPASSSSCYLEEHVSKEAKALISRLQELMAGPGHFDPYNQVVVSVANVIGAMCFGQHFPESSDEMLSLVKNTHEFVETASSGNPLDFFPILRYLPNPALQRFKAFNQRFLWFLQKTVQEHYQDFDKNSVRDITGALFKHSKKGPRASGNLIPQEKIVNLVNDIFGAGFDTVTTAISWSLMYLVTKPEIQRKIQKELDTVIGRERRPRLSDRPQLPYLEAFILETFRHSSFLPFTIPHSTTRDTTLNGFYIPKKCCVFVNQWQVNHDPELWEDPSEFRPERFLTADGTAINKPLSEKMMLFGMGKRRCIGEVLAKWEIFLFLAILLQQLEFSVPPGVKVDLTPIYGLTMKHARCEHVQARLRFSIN
As to the kind of experiment: EROD assay, recombinant human CYP1A2 inhibition.

Read-outs that look alike come from different tables or passages of the source.

Data on eleven compounds can be found in paper PMC9080015 (RSC Advances, 2018).

As a reminder, the IC50 is the concentration that gives 50% inhibition. As for “2-Phenylbenzo[h]quinolin-4-ol [Compound 4a]”, the half-maximal inhibitory concentration (IC50) at recombinant human CYP1B1 (read-out: IC50 values (nM) 1B1, EROD assay, 20 fmol CYP1B1, 150 nM 7-ER, 37 °C, 35 min) was determined as 7.6 nM; on CYP1A1 (read-out: IC50 values (nM) 1A1, EROD assay, 10 fmol CYP1A1, 150 nM 7-ER, 37 °C, 15 min) it was 18.5 nM; at CYP1A2 (read-out: IC50 values (nM) 1A2, EROD assay, 60 fmol CYP1A2, 150 nM 7-ER, 37 °C, 50 min), 147 nM. Also, the “IC50 ratio 1A1/1B1” value at recombinant human CYP1B1 was 2.4. In addition, the “IC50 ratio 1A2/1B1” value on recombinant human CYP1B1 was determined as 19.3.
Consider `O=C1CC(c2ccccc2)Nc2c1ccc1ccccc21` (stereo not drawn) [Compound 1a, 2-Phenyl-2,3-dihydrobenzo[h]quinolin-4(1H)-one], for which the figures for the half-maximal inhibitory concentration (IC50) on recombinant human CYP1B1, on CYP1A1 and on CYP1A2 were 131 nM, 405 nM and 953 nM, respectively. The “IC50 ratio 1A1/1B1” value at recombinant human CYP1B1 is given as 3.1. Moreover, at recombinant human CYP1B1, the “IC50 ratio 1A2/1B1” value was 7.3.
The matching figures for `COc1cc(C2CC(=O)c3ccc4ccccc4c3N2)cc(OC)c1OC` (stereo not drawn) [Compound 1b, 2-(3,4,5-Trimethoxyphenyl)-2,3-dihydrobenzo[h]quinolin-4(1H)-one]: 20.2 nM, 44.6 nM, greater than 5000 nM, 2.2 and greater than 247.5.
The like results for `O=C1CC(c2ccccc2F)Nc2c1ccc1ccccc21` (stereo not drawn) [Compound 1c, 2-(2-Fluorophenyl)-2,3-dihydrobenzo[h]quinolin-4(1H)-one] were, in that order, 139 nM, 578 nM, 1100 nM, 4.1 and 7.9.
The matching figures for `O=C1CC(c2cccc(F)c2)Nc2c1ccc1ccccc21` (stereo not drawn) [Compound 1d, 2-(3-Fluorophenyl)-2,3-dihydrobenzo[h]quinolin-4(1H)-one]: 98.6 nM, 493 nM, 1050 nM, 5.0 and 10.6.
For the compound `O=C1c2ccc3ccccc3c2N[C@@H](c2ccccc2)[C@H]1O` [Compound 2a, (2S,3R) 3-Hydroxy-2-phenyl-2,3-dihydrobenzo[h]quinolin-4(1H)-one], on recombinant human CYP1B1, the IC50 is 260 nM, the “IC50 ratio 1A1/1B1” value came to 2.3 and the “IC50 ratio 1A2/1B1” value is listed as 5.4. The IC50 at CYP1A1 is 588 nM. Also, the 50% inhibitory concentration (IC50) on CYP1A2 worked out at 1410 nM.
The like results for `COc1cc([C@@H]2Nc3c(ccc4ccccc34)C(=O)[C@@H]2O)cc(OC)c1OC` [Compound 2b, (2S,3R) 3-Hydroxy-2-(3,4,5-trimethoxyphenyl)-2,3-dihydrobenzo[h]quinolin-4(1H)-one] were, in that order, 303 nM, 3.8, greater than 16.5, 1160 nM and greater than 5000 nM.
The matching figures for `O=c1c(O)c(-c2ccccc2)[nH]c2c1ccc1ccccc12` [Compound 3a, 3-Hydroxy-2-phenylbenzo[h]quinolin-4(1H)-one]: 86.7 nM, 10.4, greater than 57.7, 898 nM and greater than 5000 nM.
The like results for `O=c1c(O)c(-c2ccccc2F)[nH]c2c1ccc1ccccc12` [Compound 3b, 2-(2-Fluorophenyl)-3-hydroxybenzo[h]quinolin-4(1H)-one] were, in that order, 85.9 nM, 20.8, greater than 58.2, 1780 nM and greater than 5000 nM.
On to `COc1cc2c(=O)cc(-c3ccc(F)cc3)[nH]c2c2c(OC)cccc12` [Compound 5g, 2-(4-Fluorophenyl)-6,10-dimethoxybenzo[h]quinolin-4(1H)-one], for which, on recombinant human CYP1B1, the “IC50 ratio 1A1/1B1” value stood at 2.7 and the “IC50 ratio 1A2/1B1” value is 540.3. For the same compound, the half-maximal inhibitory concentration (IC50) on CYP1A2 is 2110 nM.
The like results for `COc1ccc(-c2cc(=O)c3cc(OC)c4cccc(OC)c4c3[nH]2)cc1` [Compound 5h, 6,10-Dimethoxy-2-(4-methoxyphenyl)benzo[h]quinolin-4(1H)-one] were, in that order, 15.8, greater than 1219.5 and greater than 5000 nM.
